Laboratory results reported in ChEMBL document CHEMBL2029264, “Indole-based fibrates as potential hypolipidemic and antiobesity agents” (J Med Chem, 2012).
Activity calls are given as the source filed them. The rule behind the calls is not given here.

Tests used:
Rattus norvegicus [1] = assay: Antihyperlipidemic activity in Triton WR-1339-induced hyperlipidemic rat assessed as decrease in plasma total cholesterol level at 100 mg/kg, po relative to control; type: functional; parameters: scale not given: the % may be the effect or the level left
How it was run: (§1)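 Triton WR-1339 given to rats to induce hyperlipidemia; oral dosing. Plasma TC, PL, TG in mg/dL; PHLA as […]/h/mL plasma. Mean ± SD of six rats; Triton group compared with control, Triton plus dosed group compared with Triton group.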

Rattus norvegicus [2] = assay: Antihyperlipidemic activity in Triton WR-1339-induced hyperlipidemic rat assessed as decrease in plasma total cholesterol level at 50 mg/kg, po; type: functional
How it was run: (§2)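 Separate set of Triton WR-1339-induced hyperlipidemic rats, oral doses of 50, 100 and 150 mg/kg. Plasma TC, PL, TG in mg/dL; PHLA as […]/h/mL plasma. Mean ± SD of six rats versus Triton group.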

Rattus norvegicus [3] = assay: Antihyperlipidemic activity in Triton WR-1339-induced hyperlipidemic rat assessed as decrease in plasma phospholipid level at 50 mg/kg, po; type: functional; how it was run: as §2
Rattus norvegicus [4] = assay: Antihyperlipidemic activity in Triton WR-1339-induced hyperlipidemic rat assessed as decrease in plasma triglyceride level at 50 mg/kg, po; type: functional; how it was run: as §2
Rattus norvegicus [5] = assay: Antihyperlipidemic activity in Triton WR-1339-induced hyperlipidemic rat assessed as decrease in plasma total cholesterol level at 150 mg/kg, po; type: functional; how it was run: as §2
Rattus norvegicus [6] = assay: Antihyperlipidemic activity in Triton WR-1339-induced hyperlipidemic rat assessed as decrease in plasma triglyceride level at 150 mg/kg, po; type: functional; how it was run: as §2
Rattus norvegicus [7] = assay: Antihyperlipidemic activity in Triton WR-1339-induced hyperlipidemic rat assessed as increase in LCAT enzyme level at 100 mg/kg, po; type: functional; how it was run: as §1
Rattus norvegicus [8] = assay: Antihyperlipidemic activity in po dosed Triton WR-1339-induced hyperlipidemic rat assessed as decrease in plasma total cholesterol level; type: functional, organism-based; how it was run: as §1
Rattus norvegicus [9] = assay: Antihyperlipidemic activity in po dosed Triton WR-1339-induced hyperlipidemic rat assessed as decrease in plasma phospholipid level; type: functional, organism-based; how it was run: as §1
Rattus norvegicus [10] = assay: Antihyperlipidemic activity in po dosed Triton WR-1339-induced hyperlipidemic rat assessed as increase in LCAT enzyme level; type: functional, organism-based; how it was run: as §1
Rattus norvegicus [11] = assay: Antiobesity activity in HFD-induced hyperlipidemic Charles Foster rat assessed as decrease in body weight at 100 mg/kg, po administered for 4 weeks; type: functional, organism-based; parameters: dose 100 mg/kg
How it was run: (§3)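 Adult male Charles Foster rats given high-fat or normal diet 4 weeks, then diet plus vehicle or daily dosing 4 more weeks, sacrificed at week 8. Body weight gain, food intake, food efficiency ratio (weight gain/food intake over the period), and mesenteric, gonadal, inguinal and perirenal fat-pad weights recorded; mean ± SD, n = 6.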

Rattus norvegicus [12] = assay: Antiobesity activity in HFD-induced hyperlipidemic Charles Foster rat assessed as decrease in mesenteric fat-pad at 100 mg/kg, po administered for 4 weeks; type: functional, organism-based; parameters: dose 100 mg/kg; how it was run: as §3
Rattus norvegicus [13] = assay: Antiobesity activity in HFD-induced hyperlipidemic Charles Foster rat assessed as decrease in inguinal fat-pad at 100 mg/kg, po administered for 4 weeks; type: functional, organism-based; parameters: dose 100 mg/kg; how it was run: as §3
Rattus norvegicus [14] = assay: Antihyperlipidemic activity in HFD-induced hyperlipidemic Charles Foster rat assessed as decrease in serum triglyceride level at 100 mg/kg, po administered for 4 weeks relative to control; type: functional; parameters: scale not given: the % may be the effect or the level left
How it was run: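 Male Charles Foster rats (200−225 g): high-fat diet 4 weeks, then diet plus daily dosing 4 weeks. Overnight fast, retro-orbital blood in EDTA (3 mg/mL blood), centrifuged to serum. TC, PL, TG in mg/dL; LCAT as nmol cholesterol released/h/L plasma. Mean ± SD; dosed groups compared with high-fat group, P by significance levels.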

Rattus norvegicus [15] = assay: Antihyperlipidemic activity in HFD-induced hyperlipidemic Charles Foster rat assessed as decrease in plasma VLDL-total cholesterol level at 100 mg/kg, po administered for 4 weeks relative to control; type: functional; parameters: scale not given: the % may be the effect or the level left
How it was run: (§4)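 After 4 weeks high-fat feeding plus 4 weeks daily dosing, overnight fast, retro-orbital blood into EDTA tubes. Serum split into VLDL, LDL and HDL by polyanionic precipitation; each fraction assayed for TC, PL, TG and apoprotein (mg/dL plasma). Pooled data from 6 rats/group, mean ± SD, dosed groups compared with high-fat group.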

Rattus norvegicus [16] = assay: Antihyperlipidemic activity in HFD-induced hyperlipidemic Charles Foster rat assessed as decrease in plasma LDL-total cholesterol level at 100 mg/kg, po administered for 4 weeks relative to control; type: functional; parameters: scale not given: the % may be the effect or the level left; how it was run: as §4
Rattus norvegicus [17] = assay: Antihyperlipidemic activity in HFD-induced hyperlipidemic Charles Foster rat assessed as decrease in plasma LDL-triglyceride level at 100 mg/kg, po administered for 4 weeks relative to control; type: functional; parameters: scale not given: the % may be the effect or the level left; how it was run: as §4
Rattus norvegicus [18] = assay: Antihyperlipidemic activity in HFD-induced hyperlipidemic Charles Foster rat assessed as decrease in plasma LDL-apoprotein level at 100 mg/kg, po administered for 4 weeks relative to control; type: functional; parameters: scale not given: the % may be the effect or the level left; how it was run: as §4
Rattus norvegicus [19] = assay: Antihyperlipidemic activity in HFD-induced hyperlipidemic Charles Foster rat assessed as increase in plasma HDL-total cholesterol level at 100 mg/kg, po administered for 4 weeks relative to control; type: functional; how it was run: as §4
Rattus norvegicus [20] = assay: Antihyperlipidemic activity in HFD-induced hyperlipidemic Charles Foster rat assessed as decrease in liver total cholesterol level at 100 mg/kg, po administered for 4 weeks relative to control; type: functional; parameters: scale not given: the % may be the effect or the level left
How it was run: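 Adult male Charles Foster rats (200−225 g), high-fat diet 4 weeks, then diet plus daily dosing 4 more weeks; overnight fast, sacrifice, liver washed in cold 0.15 M KCl and held at 4 °C. Lipids extracted from liver homogenate in CHCl3/CH3OH (2:1 v/v), TC, PL and TG read in mg/g; pooled data from 6 rats/group, mean ± SD.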

Rattus norvegicus [21] = assay: Antihyperlipidemic activity in HFD-induced hyperlipidemic Charles Foster rat assessed as decrease in macrovesicular steatosis at 100 mg/kg, po administered for 4 weeks by light microscopic analysis; type: functional, organism-based; parameters: dose 100 mg/kg
How it was run: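 Rats on high-fat diet 4 weeks, then diet plus daily dosing for another 4 weeks before sacrifice. Liver sections 4 μm thick, stained with Ehrlich's hematoxylin and eosin, examined by light microscope for centrilobular macrovesicular steatosis.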

Rattus norvegicus [22] = assay: Antihyperlipidemic activity in HFD-induced hyperlipidemic Charles Foster rat assessed as increase in [I125]-LDL catabolism in plasma membrane of liver at 100 mg/kg/day, po administered for 4 weeks; type: functional
How it was run: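 Rats on 8 weeks total of high-fat diet, dosed daily for the last 4 weeks, then sacrificed. Human serum LDL radiolabeled with I125; specific binding to liver plasma membrane preparation measured as receptor-mediated LDL catabolism. Mean ± SD, n = 6.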

Rattus norvegicus [23] = assay: Antihyperlipidemic activity in HFD-induced hyperlipidemic Charles Foster rat assessed as increase in cholic acid excretion in feces at 100 mg/kg/day, po administered for 4 weeks measured after 30 days relative to control; type: functional
How it was run: (§5)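 Rats fed high-fat diet 4 weeks, then diet plus daily dosing 4 weeks. Cholic and deoxycholic acid excreted in feces measured; dosed groups compared with high-fat group, control compared with high-fat group.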

Rattus norvegicus [24] = assay: Antihyperlipidemic activity in HFD-induced hyperlipidemic Charles Foster rat assessed as increase in deoxycholic acid excretion in feces at 100 mg/kg/day, po administered for 4 weeks measured after 30 days relative to control; type: functional; how it was run: as §5
Rattus norvegicus [25] = assay: Toxicity in HFD-induced hyperlipidemic Charles Foster rat assessed as mortality at 100 mg/kg/day, po administered for 4 weeks; type: organism-based; parameters: route oral; conditions: in vivo, 672 h
How it was run: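 Male Charles Foster rats (200−225 g) were fed a high-fat diet for 4 weeks, then dosed at 100 mg/kg/d alongside the same diet for 4 more weeks. Survival was monitored. After an overnight fast, blood was drawn and the animals were sacrificed. Macroscopic inspection and autopsy were then performed, with n = 6 per group.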

Row | Compound | Activity (Rattus norvegicus [1]) | Activity (Rattus norvegicus [2]) | Activity (Rattus norvegicus [3]) | Activity (Rattus norvegicus [4]) | Activity (Rattus norvegicus [5]) | Activity (Rattus norvegicus [6]) | Activity (Rattus norvegicus [7]) | Activity (Rattus norvegicus [8]) | Activity (Rattus norvegicus [9]) | Activity (Rattus norvegicus [10]) | Activity (Rattus norvegicus [11]) | Activity (Rattus norvegicus [12]) | Activity (Rattus norvegicus [13]) | Activity (Rattus norvegicus [14]) | Activity (Rattus norvegicus [15]) | Activity (Rattus norvegicus [16]) | Activity (Rattus norvegicus [17]) | Activity (Rattus norvegicus [18]) | Activity (Rattus norvegicus [19]) | Activity (Rattus norvegicus [20]) | further results
1 | CCOC(=O)C(C)Oc1ccc(C(c2cn(CC)c3ccccc23)c2cn(CC)c3ccccc23)cc1 (stereo not given) | 22% | 16 mg/dL | 15 mg/dL | 12 mg/dL | 33 mg/dL | 26 mg/dL | 12 nmol/h/mL | Dose-dependent effect | Dose-dependent effect | Dose-dependent effect | Active | Active | Active | 25% | 21% | 24% | 21% | 25% | 14% | 23% | Activity (Rattus norvegicus [21]): Active; Activity (Rattus norvegicus [22]): 24%; Activity (Rattus norvegicus [23]): 26%; Activity (Rattus norvegicus [24]): 28%; Activity (Rattus norvegicus [25]): Non-toxic
2 | CCOC(=O)CCCOc1ccc(C(c2cn(C)c3ccccc23)c2cn(C)c3ccccc23)cc1 | 20% | 15 mg/dL | 16 mg/dL | 13 mg/dL | 35 mg/dL | 27 mg/dL | 15 nmol/h/mL | Dose-dependent effect | Dose-dependent effect | Dose-dependent effect | Active | Active | Active | 27% | 15% | 22% | 25% | 21% | 12% | 26% | Activity (Rattus norvegicus [21]): Active; Activity (Rattus norvegicus [22]): 18%; Activity (Rattus norvegicus [23]): 21%; Activity (Rattus norvegicus [24]): 31%; Activity (Rattus norvegicus [25]): Non-toxic
